In ChEMBL document CHEMBL1126042, “Reversible inhibitors of the gastric (H+/K+)-ATPase. 2. 1-Arylpyrrolo[3,2-c]quinolines: effect of the 4-substituent” (J Med Chem, 1992):

Tests used:
[1] = molecular target: T1, Potassium-transporting ATPase (Rattus norvegicus, UniProt P09626); experiment: Inhibition of rat isolated gastric (H(+)/K(+))-ATPase.; type: tissue-based, Stomach
Outline: (§1)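 (H+/K+)-ATPase activity measured in lyophilized gastric vesicles; compounds dissolved in DMSO, then diluted into pH 7.0 buffer. IC50 given as mean ± range (n = 2) or as a single observed value (n = 1).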

Rattus norvegicus [2] = experiment: Percentage inhibition of rat gastric secretion following 10 uM/Kg i.v.
[3] = molecular target: T1, Potassium-transporting ATPase; experiment: The compound was evaluated for the inhibition of gastric H+/K+ ATPase; type: tissue-based, Stomach; outline: as §1
Rattus norvegicus [4] = experiment: The compound was evaluated for the percentage inhibition of rat gastric secretion at a dose of 10 umol/kg on intravenous administration; type: functional; settings: Stomach
Rattus norvegicus [5] = experiment: The compound was evaluated for the gastric antisecretory activity in the lumen-perfused rat on intravenous administration; type: functional; settings: Stomach
Canis familiaris [6] = experiment: The compound was evaluated for the gastric antisecretory activity in the Heidenhain pouch dog for a dose of 1 umol/kg on intravenous administration.; type: functional; settings: Canis lupus familiaris, Stomach
Outline: (§2)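 Conscious Heidenhain pouch dogs dosed intravenously; inhibition of gastric acid secretion measured.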

Rattus norvegicus [7] = experiment: The compound was evaluated for the percentage inhibition of rat gastric secretion at a dose of 10 umol/kg on intravenous administration; d = Compound was too insoluble for intravenous administration; type: functional, organism-based; settings: Stomach
[8] = molecular target: Potassium-transporting ATPase (Rattus norvegicus, UniProt P09626+P18598); experiment: The compound was evaluated for the inhibition of gastric (H(+)/K(+))-ATPase; Compound was insoluble; type: protein-complex assay, Stomach; outline: as §1
[9] = molecular target: T2, Potassium-transporting ATPase (Rattus norvegicus) (UniProt P09626+P18598); experiment: The compound was evaluated for the inhibition of gastric (H(+)/K(+))-ATPase at 30 uM; settings: Stomach
[10] = molecular target: T2, Potassium-transporting ATPase (Rattus norvegicus); experiment: The compound was evaluated for the inhibition of gastric H+/K+ ATPase at 10 uM; type: tissue-based; settings: Stomach
[11] = molecular target: T2, Potassium-transporting ATPase (Rattus norvegicus); experiment: The compound was evaluated for the inhibition of gastric H+/K+ ATPase at 100 uM; type: tissue-based; settings: Stomach
Canis familiaris [12] = experiment: The compound was evaluated for the gastric antisecretory activity in the Heidenhain pouch dog for a dose of 1 umol/kg on intravenous administration; type: functional; settings: Canis lupus familiaris, Stomach; outline: as §2
Canis familiaris [13] = experiment: The compound was evaluated for the gastric antisecretory activity in the Heidenhain pouch dog for a dose of 4 umol/kg on intravenous administration; type: functional; settings: Canis lupus familiaris, Stomach; outline: as §2
[14] = molecular target: T2, Potassium-transporting ATPase (Rattus norvegicus); experiment: The compound was evaluated for the inhibition of gastric (H(+)/K(+))-ATPase at 100 uM; type: protein-complex assay; settings: Stomach

T1 sequence (P09626 whole entry): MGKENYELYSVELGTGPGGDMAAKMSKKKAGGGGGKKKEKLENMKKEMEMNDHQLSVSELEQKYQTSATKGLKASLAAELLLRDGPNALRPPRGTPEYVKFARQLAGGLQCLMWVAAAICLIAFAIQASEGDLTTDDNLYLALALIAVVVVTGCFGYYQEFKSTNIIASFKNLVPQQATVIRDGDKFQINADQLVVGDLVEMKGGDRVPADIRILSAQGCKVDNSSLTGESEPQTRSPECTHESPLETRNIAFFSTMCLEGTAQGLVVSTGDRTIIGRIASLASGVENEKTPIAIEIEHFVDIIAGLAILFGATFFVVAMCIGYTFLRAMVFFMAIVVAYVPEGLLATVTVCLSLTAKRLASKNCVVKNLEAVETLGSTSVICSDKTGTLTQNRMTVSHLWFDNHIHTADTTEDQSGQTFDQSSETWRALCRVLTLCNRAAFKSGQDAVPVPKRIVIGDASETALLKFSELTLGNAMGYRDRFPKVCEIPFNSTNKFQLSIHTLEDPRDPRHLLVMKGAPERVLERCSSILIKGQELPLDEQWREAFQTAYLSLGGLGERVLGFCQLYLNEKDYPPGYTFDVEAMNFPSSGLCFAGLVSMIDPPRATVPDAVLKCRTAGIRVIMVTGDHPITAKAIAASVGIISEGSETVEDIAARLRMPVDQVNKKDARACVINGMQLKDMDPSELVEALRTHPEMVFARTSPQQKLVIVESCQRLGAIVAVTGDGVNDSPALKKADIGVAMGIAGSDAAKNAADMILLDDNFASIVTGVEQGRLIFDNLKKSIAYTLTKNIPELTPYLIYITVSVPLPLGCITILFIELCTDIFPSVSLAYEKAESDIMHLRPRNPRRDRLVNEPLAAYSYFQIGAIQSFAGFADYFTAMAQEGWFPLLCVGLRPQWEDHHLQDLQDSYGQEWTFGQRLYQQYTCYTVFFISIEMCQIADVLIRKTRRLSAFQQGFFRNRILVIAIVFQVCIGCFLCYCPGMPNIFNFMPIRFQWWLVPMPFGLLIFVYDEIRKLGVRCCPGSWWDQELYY
T1 sequence (P18598 whole entry, further chain): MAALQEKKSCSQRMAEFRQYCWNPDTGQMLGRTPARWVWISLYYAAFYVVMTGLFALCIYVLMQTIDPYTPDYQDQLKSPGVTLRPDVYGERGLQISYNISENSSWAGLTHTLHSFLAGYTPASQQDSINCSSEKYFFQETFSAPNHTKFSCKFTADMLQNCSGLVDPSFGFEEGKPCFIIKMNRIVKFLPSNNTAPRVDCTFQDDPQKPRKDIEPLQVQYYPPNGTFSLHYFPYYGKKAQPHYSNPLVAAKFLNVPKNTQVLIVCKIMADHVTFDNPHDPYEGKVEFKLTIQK
Chain of Potassium-transporting ATPase (Rattus norvegicus, UniProt P09626+P18598) (P09626 whole entry): as the sequence (P09626 whole entry) above
Chain of Potassium-transporting ATPase (Rattus norvegicus, UniProt P09626+P18598) (P18598 whole entry): as the sequence (P18598 whole entry, further chain) above

Compound	IC50 [1] [nM]	Inhibition (Rattus norvegicus [2]) [%]	further results
Cc1ccccc1-n1ccc2c(NCCCO)nc3c(C)cccc3c21	410	30	
COc1ccccc1N1CCc2c1c1cccc(OC)c1[nH]c2=O	33400		
CNc1nc2c(OC)cccc2c2c1CCN2c1ccccc1C	250	49	
COc1ccccc1N1CCc2c(Cl)nc3c(OC)cccc3c21			IC50 [3]: 10700 nM; inhibition in vivo at 10 µmol/kg (Rattus norvegicus [4]): 19%
Cc1ccccc1N1CCc2c(CO)nc3ccccc3c21	1230	33	
COc1cccc2c1nc(C)c1ccn(-c3ccccc3C)c12	640	48	ED50 (Rattus norvegicus [5]): 7.08 µmol/kg
Cc1ccccc1N1CCc2c(N)nc3c(C)cccc3c21	220	63	inhibition in vivo at 1 µmol/kg (Canis familiaris [6]): 53%; ED50 (Rattus norvegicus [5]): 4.3 µmol/kg
COc1ccccc1N1CCc2c(O)nc3c(OC)cccc3c21			inhibition (Rattus norvegicus [7]): Too insoluble
Cc1ccccc1N1CCc2cnc3c(C)cccc3c21	980	47	ED50 (Rattus norvegicus [5]): 16.2 µmol/kg
COc1ccccc1N1CCc2c(N)nc3c(OC)cccc3c21	440	20	
CNc1nc2c(C)cccc2c2c1ccn2-c1ccccc1C	290	61	
COc1cccc2c3c(c(C(=O)Nc4ccccc4C)nc12)CCN3c1ccccc1C			IC50 [8]: Insoluble
CSc1nc2c(C)cccc2c2c1CCN2c1ccccc1C			inhibition (Rattus norvegicus [7]): Too insoluble; inhibition [9]: 0%
CNc1nc2c(C)cccc2c2c1CCN2c1ccc(OC)cc1C	280	67	
Cc1ccccc1N1CCc2c(Cl)nc3c(C)cccc3c21			inhibition [10]: 25%; inhibition in vivo at 10 µmol/kg (Rattus norvegicus [4]): 15%
COc1cccc2c3c(c(NCCO)nc12)CCN3c1ccccc1C	280	67	
COc1ccccc1N1CCc2cnc3c(OC)cccc3c21	1290	31	
Cc1ccccc1-n1ccc2c(NCCO)nc3c(C)cccc3c21	170	48	
Cc1ccccc1-n1ccc2c(Cl)nc3c(C)cccc3c21			inhibition [11]: 30%; inhibition [10]: 2%
Cc1ccccc1N1CCc2c1nc1c(C)cccc1c2Nc1ccccc1	1100	0	
COc1nc2c(C)cccc2c2c1CCN2c1ccccc1C			inhibition (Rattus norvegicus [7]): Too insoluble; inhibition [9]: 0%
CNc1nc2c(C)cccc2c2c1CCN2c1ccccc1C	180	72	inhibition in vivo at 1 µmol/kg (Canis familiaris [12]): 67%; inhibition in vivo at 4 µmol/kg (Canis familiaris [13]): 95%; ED50 (Rattus norvegicus [5]): 2.8 µmol/kg
CCOC(=O)c1cc(Nc2ccccc2C)c2cccc(OC)c2n1	850		ED50 (Rattus norvegicus [5]): 8.2 µmol/kg
Cc1ccccc1N1CCc2c1nc1c(C)cccc1c2Cl			inhibition [14]: 8%
Cc1ccccc1N1CCc2c(NC(N)=O)nc3c(C)cccc3c21	1990		inhibition (Rattus norvegicus [7]): Too insoluble
CNC(=O)Nc1nc2c(C)cccc2c2c1CCN2c1ccccc1C	4970		inhibition (Rattus norvegicus [7]): Too insoluble
Cc1ccccc1N1CCc2c(N(C)C)nc3c(C)cccc3c21	1030	56	ED50 (Rattus norvegicus [5]): 7.2 µmol/kg
Cc1ccccc1-n1ccc2c(NCCCCO)nc3c(C)cccc3c21	220	47	
